Assay [1] addresses T1, Peroxisome proliferator-activated receptor alpha (Mus musculus) (UniProt P23204).
T1 sequence (whole entry): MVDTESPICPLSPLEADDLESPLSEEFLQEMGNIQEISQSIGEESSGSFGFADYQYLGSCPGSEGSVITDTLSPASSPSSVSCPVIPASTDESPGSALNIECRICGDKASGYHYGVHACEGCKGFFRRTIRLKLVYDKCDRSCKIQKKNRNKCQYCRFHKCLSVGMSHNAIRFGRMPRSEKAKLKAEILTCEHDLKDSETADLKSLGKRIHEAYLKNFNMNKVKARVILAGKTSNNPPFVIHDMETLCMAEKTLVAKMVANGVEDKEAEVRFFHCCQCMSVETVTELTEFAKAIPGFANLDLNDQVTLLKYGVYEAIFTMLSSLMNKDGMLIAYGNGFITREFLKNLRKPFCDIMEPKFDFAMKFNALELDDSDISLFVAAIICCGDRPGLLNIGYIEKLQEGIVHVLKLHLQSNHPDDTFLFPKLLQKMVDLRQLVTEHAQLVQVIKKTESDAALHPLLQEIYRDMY
In words: Agonist activity at human PPARalpha in mouse hepatocytes assessed as induction of cd36 mRNA expression at 50 uM incubated for 16 hrs by quantitative real-time PCR analysis. Format: cell-based. As to conditions: Hepatocyte, filed as agonist. The essentials:
(§1)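 Collagenase-perfused mouse primary hepatocytes from WT mice, plated 2 h in attachment medium, overnight in M199 with 5% charcoal-stripped FBS and 1 nM insulin. Treated next day in serum-free M199 with 50 μM compound for 16 h. RNA qPCR (SYBR Green), comparative Ct method.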
(In qPCR the cycle at which signal appears reflects the starting amount.)

The target in assay [2] is T2, Peroxisome proliferator-activated receptor gamma (Mus musculus) (UniProt P37238).
T2 sequence (whole entry): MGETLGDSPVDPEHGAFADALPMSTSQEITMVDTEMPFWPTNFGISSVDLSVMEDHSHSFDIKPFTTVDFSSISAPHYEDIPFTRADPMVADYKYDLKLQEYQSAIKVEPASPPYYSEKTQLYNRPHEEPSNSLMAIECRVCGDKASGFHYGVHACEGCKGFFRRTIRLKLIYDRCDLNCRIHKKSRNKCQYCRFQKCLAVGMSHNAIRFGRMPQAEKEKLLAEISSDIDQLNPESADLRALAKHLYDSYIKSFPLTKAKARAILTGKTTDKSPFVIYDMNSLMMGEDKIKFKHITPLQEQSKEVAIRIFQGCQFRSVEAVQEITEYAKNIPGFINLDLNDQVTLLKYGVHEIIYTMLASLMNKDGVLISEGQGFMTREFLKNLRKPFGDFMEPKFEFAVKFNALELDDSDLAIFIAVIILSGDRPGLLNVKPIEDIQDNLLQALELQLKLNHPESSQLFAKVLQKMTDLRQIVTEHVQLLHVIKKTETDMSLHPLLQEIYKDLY
Nature of the assay: Agonist activity at human PPARgamma in mouse 3T3-L1 cells assessed as induction of Adipoq-mRNA expression at 25 uM incubated for 11 days by quantitative real-time PCR analysis. Particulars: filed as agonist, time 11.0 day.

Assay [3] has as its target T1, Peroxisome proliferator-activated receptor alpha (Mus musculus). Nature of the assay: Agonist activity at human PPARalpha in mouse hepatocytes assessed as induction of Pdk4 mRNA expression at 50 uM incubated for 16 hrs by quantitative real-time PCR analysis. It counts as cell-based. Particulars: Hepatocyte, filed as agonist. An outline of the steps: as §1
Assay [4] deals with T3, Peroxisome proliferator-activated receptor alpha (Homo sapiens) (UniProt Q07869).
T3 sequence (whole entry): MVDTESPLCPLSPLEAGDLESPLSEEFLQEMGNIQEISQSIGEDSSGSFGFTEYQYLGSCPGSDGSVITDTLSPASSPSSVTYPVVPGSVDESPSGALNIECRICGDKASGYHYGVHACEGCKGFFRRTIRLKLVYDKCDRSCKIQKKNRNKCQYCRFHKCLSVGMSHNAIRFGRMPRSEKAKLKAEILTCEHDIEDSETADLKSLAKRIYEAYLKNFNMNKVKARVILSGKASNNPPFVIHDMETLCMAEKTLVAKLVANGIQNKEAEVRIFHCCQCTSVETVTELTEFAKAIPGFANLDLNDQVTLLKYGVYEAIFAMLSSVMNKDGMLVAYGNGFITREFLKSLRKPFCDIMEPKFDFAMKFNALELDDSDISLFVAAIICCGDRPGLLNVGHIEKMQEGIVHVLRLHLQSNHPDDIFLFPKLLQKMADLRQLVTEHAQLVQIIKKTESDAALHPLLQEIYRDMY
Nature of the assay: Agonist activity at human PPARalpha transfected in HEK293 cells assessed as relative luciferase unit at 50 uM measured after 16 hrs by luciferase reporter gene assay. Format: cell-based. As to conditions: filed as agonist. An outline of the steps: (§2)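 GAL4-hPPAR (α or γ) plus UAS-luciferase and β-galactosidase transiently co-transfected into HEK293 cells, then treated with 50 μM compound for 16 h. RLU = luciferase/β-galactosidase × time, vehicle (DMSO) set to 1. Mean ± SD, N = 3; one-way ANOVA with Holm–Šidák vs vehicle.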

Assay [5] deals with T3, Peroxisome proliferator-activated receptor alpha (Homo sapiens). Nature of the assay: Agonist activity at human PPARalpha expressed in HEK293 cells assessed as maximal activity by luciferase/beta-galactosidase reporter gene assay relative to GW7647. Format: cell-based. An outline of the steps:
(§3)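 HEK293 cells in charcoal-stripped FBS, calcium phosphate co-transfected with GAL4-hPPAR LBD fusion, UAS-luciferase and β-galactosidase. Ligand added 6–8 h post transfection, full dose–response, harvested 14–16 h later. Luciferase normalized to β-galactosidase.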

For assay [6], the target named is T4, Peroxisome proliferator-activated receptor alpha (Homo sapiens, UniProt Q07869).
T4 sequence (Q07869 whole entry): T3 sequence (whole entry)
In words: Agonist activity at human PPARalpha expressed in HEK293 cells by luciferase/beta-galactosidase reporter gene assay. It counts as cell-based. The essentials:
as §3
In general terms: In a reporter assay the amount or activity of a reporter protein is the signal.

Assay [7] has as its target T5, Peroxisome proliferator-activated receptor gamma (Homo sapiens, UniProt P37231).
T5 sequence (P37231 whole entry): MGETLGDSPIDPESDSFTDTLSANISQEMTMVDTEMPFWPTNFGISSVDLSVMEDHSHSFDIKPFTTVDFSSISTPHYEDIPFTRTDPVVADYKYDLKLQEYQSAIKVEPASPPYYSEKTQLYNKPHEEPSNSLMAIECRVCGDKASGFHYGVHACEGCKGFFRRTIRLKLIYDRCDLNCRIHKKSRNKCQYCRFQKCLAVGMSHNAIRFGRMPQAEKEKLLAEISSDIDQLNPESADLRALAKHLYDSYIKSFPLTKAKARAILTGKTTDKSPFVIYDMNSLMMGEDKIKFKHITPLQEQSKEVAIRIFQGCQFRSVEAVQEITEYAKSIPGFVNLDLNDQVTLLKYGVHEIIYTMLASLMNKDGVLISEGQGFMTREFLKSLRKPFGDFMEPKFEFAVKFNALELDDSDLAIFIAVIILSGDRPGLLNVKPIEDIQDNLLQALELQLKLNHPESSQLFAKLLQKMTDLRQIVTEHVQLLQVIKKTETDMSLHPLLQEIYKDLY
Nature of the assay: Agonist activity at human PPARgamma expressed in HEK293 cells by luciferase/beta-galactosidase reporter gene assay. Format: cell-based. The essentials:
as §3

The target in assay [8] is T2, Peroxisome proliferator-activated receptor gamma (Mus musculus). In words: Agonist activity at human PPARgamma in mouse 3T3-L1 cells assessed as induction of Glut4 mRNA expression at 25 uM incubated for 11 days by quantitative real-time PCR analysis. Particulars: filed as agonist, time 11.0 day.
Assay [9] concerns the target T6, Peroxisome proliferator-activated receptor gamma (Homo sapiens) (UniProt P37231).
T6 sequence (whole entry): T5 sequence (P37231 whole entry)
Nature of the assay: Agonist activity at human PPARgamma transfected in HEK293 cells assessed as relative luciferase unit at 50 uM measured after 16 hrs by luciferase reporter gene assay. Format: cell-based. As to conditions: filed as agonist. The essentials: as §2

Assay [10] addresses T1, Peroxisome proliferator-activated receptor alpha (Mus musculus). Nature of the assay: Agonist activity at human PPARalpha in mouse hepatocytes assessed as induction of fabp1 mRNA expression at 50 uM incubated for 16 hrs by quantitative real-time PCR analysis. It counts as cell-based. As to conditions: Hepatocyte, filed as agonist. An outline of the steps: as §1
Assay [11] concerns the target T7, Peroxisome proliferator-activated receptor delta (Homo sapiens) (UniProt Q03181).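 Further: reporter gene assay with luciferase read-out normalized to beta-galactosidase, measuring agonist activation of PPARδ expressed in HEK293 cells.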
T7 sequence (whole entry): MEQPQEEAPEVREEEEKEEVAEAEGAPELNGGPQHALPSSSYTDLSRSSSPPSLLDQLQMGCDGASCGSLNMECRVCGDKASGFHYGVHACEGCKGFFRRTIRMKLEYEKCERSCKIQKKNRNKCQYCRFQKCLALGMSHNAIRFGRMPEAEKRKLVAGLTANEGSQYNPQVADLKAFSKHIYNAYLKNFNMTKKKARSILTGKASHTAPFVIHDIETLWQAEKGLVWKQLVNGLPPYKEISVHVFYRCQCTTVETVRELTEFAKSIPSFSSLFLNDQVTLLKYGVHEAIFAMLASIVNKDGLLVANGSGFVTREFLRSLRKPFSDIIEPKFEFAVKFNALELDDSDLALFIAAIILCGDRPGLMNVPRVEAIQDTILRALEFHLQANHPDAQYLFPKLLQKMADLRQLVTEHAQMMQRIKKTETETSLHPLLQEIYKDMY
Particulars: HEK293, filed as agonist.

In assay [12] the test system is Danio rerio. Nature of the assay: In vivo agonist activity at human GFP-tagged PPARalpha in transgenic zebrafish assessed as increase in GFP expression in epidermis at 5 uM measured after 14 hrs by microscopy.
The test system of assay [13] is Danio rerio. Nature of the assay: In vivo agonist activity at human GFP-tagged PPARalpha in transgenic zebrafish assessed as increase in GFP expression in heart at 5 uM measured after 14 hrs by microscopy.
In assay [14] the test system is Danio rerio. In words: In vivo agonist activity at human GFP-tagged PPARalpha in transgenic zebrafish assessed as increase in GFP expression in retina at 5 uM measured after 14 hrs by microscopy.
Assay [15] has as its system Danio rerio. In words: In vivo agonist activity at human GFP-tagged PPARalpha in transgenic zebrafish assessed as increase in GFP expression in muscle at 5 uM measured after 14 hrs by microscopy.
Assay [16] has as its target T1, Peroxisome proliferator-activated receptor alpha (Mus musculus). In words: Agonist activity at human PPARalpha in mouse hepatocytes assessed as induction of Fgf21 mRNA expression at 50 uM incubated for 16 hrs by quantitative real-time PCR analysis. As to conditions: Hepatocyte, filed as agonist. Format: cell-based. An outline of the steps: as §1
Assay [17] has as its system Danio rerio. Nature of the assay: In vivo agonist activity at human GFP-tagged PPARalpha in transgenic zebrafish assessed as increase in GFP expression in CNS at 5 uM measured after 14 hrs by microscopy.
The test system of assay [18] is Danio rerio. Nature of the assay: In vivo agonist activity at human GFP-tagged PPARalpha in transgenic zebrafish assessed as increase in GFP expression in brain at 1.5 uM measured after 14 hrs by microscopy.
For assay [19], the system named is Danio rerio. Nature of the assay: In vivo agonist activity at human GFP-tagged PPARalpha in transgenic zebrafish assessed as increase in GFP expression in muscle at 1.5 uM measured after 14 hrs by microscopy.
Assay [20] has as its system Danio rerio. Nature of the assay: In vivo agonist activity at human GFP-tagged PPARgamma in transgenic zebrafish assessed as increase in GFP expression in CNS at 1 uM measured after 14 days by microscopy. Particulars: time 14.0 day. Format: functional, organism-based.
In assay [21] the test system is Danio rerio. Nature of the assay: In vivo agonist activity at human GFP-tagged PPARgamma in transgenic zebrafish assessed as increase in GFP expression in muscle at 1 uM measured after 14 days by microscopy. Particulars: time 14.0 day. It counts as functional, organism-based.
In assay [22] the test system is Danio rerio. In words: In vivo agonist activity at human GFP-tagged PPARalpha in transgenic zebrafish assessed as increase in GFP expression in yolk sac at 1.5 uM measured after 14 hrs by microscopy.
The test system of assay [23] is Danio rerio. Nature of the assay: In vivo agonist activity at human GFP-tagged PPARalpha in transgenic zebrafish assessed as increase in GFP expression in heart at 1.5 uM measured after 14 hrs by microscopy.

The source made the active and inactive calls. The calls are words filed in the database; no cut-off is given here.

With `CCCCCC/C=C\CCCCCCCc1cccc(OCC(=O)OCC)c1`, the result in assay [1], in [2], in [3], in [4], in [8] and in assay [9] was Active. The result in [10] was Active. For the same compound, the Emax in assay [5] stood at 30%. In addition, the half-maximal effective concentration (EC50) (usually the concentration at which the effect is half-maximal) in assay [6] is 4.4 µM; in assay [7], more than 50 µM; in assay [11], 7.1 µM.
On to `Cc1cccc(Nc2cc(Cl)nc(SCC(=O)O)n2)c1C`, for which the result in [12], in [1], in [13], in assay [3], in [14] and in [15] was Active. For the same compound, the outcome in assay [16], in assay [17] and in [10] was Active.
Turning to `Cc1cc(SCc2sc(-c3ccc(C(F)(F)F)c(F)c3)nc2C)ccc1OCC(=O)O`, the outcome in assay [18], in assay [19], in [20], in assay [21], in assay [22] and in assay [23] was Active.

The record behind these values is ChEMBL document CHEMBL5154715, “Phenolic Lipids Derived from Cashew Nut Shell Liquid to Treat Metabolic Diseases” (J Med Chem, 2022).
